Measured values published in ChEMBL document CHEMBL4257478, “Design, synthesis and evaluation of (R)-3-(7-(methyl(7H-pyrrolo[2,3-d]pyrimidin-4-yl)amino)-5-azaspiro[2.4]heptan-5-yl)-3-oxopropanenitrile as a JAK1-selective inhibitor” (Medchemcomm, 2018).

Columns and labels:
[1] = Metabolic stability in human plasma assessed as parent compound remaining at 10 uM after 120 mins by LC-MS/MS method; format: ADME, cell-free; conditions: read-out: Stability
In short: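 Human plasma spiked with test article at 10 μM and incubated at 37 °C for 0, 30 and 120 min. Acetonitrile with chlorpropamide internal standard added, sample centrifuged at 4 °C, supernatant analysed by LC-MS/MS; result given as percent remaining.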

[2] = Metabolic stability in rat plasma assessed as parent compound remaining at 10 uM after 120 mins by LC-MS/MS method; format: ADME, cell-free; conditions: read-out: Stability
In short: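 Rat plasma spiked with test article at 10 μM and incubated at 37 °C, sampled at 0, 30 and 120 min. Acetonitrile containing chlorpropamide internal standard added, then vortexed and centrifuged at 4 °C; supernatant quantified by LC-MS/MS as % remaining. Procaine and diltiazem served as positive controls.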

[3] = Protein binding in human plasma at 10 uM after 4 hrs by rapid equilibrium dialysis method; format: ADME, cell-free; conditions: read-out: PPB (converted)
In short: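 Rapid equilibrium dialysis of human or rat plasma dosed at 10 μM against PBS pH 7.4, 4 h at 37 °C. Plasma and buffer aliquots were matrix-matched with blank buffer or plasma, precipitated with acetonitrile containing chlorpropamide internal standard, and analysed by LC-MS/MS. Dexamethasone and warfarin served as positive controls.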

[4] = Lipophilicity, log P of the compound in neutral form; format: physicochemical; conditions: octanol/water
[5] = Metabolic stability in human liver microsomes assessed as parent compound remaining at 1 uM preincubated for 5 mins followed by addition of NADPH regenerating system and measured after 30 mins by LC-MS/MS method; format: ADME, microsome; conditions: read-out: Stability
In short: (§1)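 Liver microsomes (0.5 mg/mL; human, dog or mouse) in 0.1 M phosphate buffer with test article at 1 μM, preincubated 5 min at 37 °C. NADPH regenerating system added, then 30 min at 37 °C. Acetonitrile with chlorpropamide internal standard added, sample centrifuged, supernatant analysed by LC-MS/MS.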

[6] = Metabolic stability in dog liver microsomes assessed as parent compound remaining at 1 uM preincubated for 5 mins followed by addition of NADPH regenerating system and measured after 30 mins by LC-MS/MS method; format: ADME, Canis lupus familiaris, microsome; conditions: read-out: Stability; in short: as §1
[7] = Apparent permeability across apical to basolateral side in human Caco2 cells at 25 uM measured every 15 mins for 60 mins by LC-MS/MS method; format: ADME, cell-based; conditions: Caco-2
In short: (§2)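 Caco-2 cells were seeded at 1×10^6 per 12-well transwell and grown 3 weeks. Test article was 25 μM in HBSS transport buffer (10 mM glucose, 4 mM bicarbonate, 1 mM HEPES, pH 7.4), added to the apical or basolateral side. Incubated 60 min at 37 °C with sampling every 15 min; LC-MS/MS read-out.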

[8] = Apparent permeability across basolateral to apical side in human Caco2 cells at 25 uM measured every 15 mins for 60 mins by LC-MS/MS method; format: ADME, cell-based; conditions: Caco-2; in short: as §2
[9] = molecular target: T1, CYP1A2 (Homo sapiens, UniProt P05177); experiment: Inhibition of CYP1A2 in human liver microsomes assessed as remaining activity at 10 uM using phenacetin as substrate preincubated for 5 mins followed by addition of NADPH regenerating system and measured after 15 mins by LC-MS/MS analysis relative to control; format: ADME; conditions: probe phenacetin, read-out: Activity
T1 sequence (P05177 whole entry): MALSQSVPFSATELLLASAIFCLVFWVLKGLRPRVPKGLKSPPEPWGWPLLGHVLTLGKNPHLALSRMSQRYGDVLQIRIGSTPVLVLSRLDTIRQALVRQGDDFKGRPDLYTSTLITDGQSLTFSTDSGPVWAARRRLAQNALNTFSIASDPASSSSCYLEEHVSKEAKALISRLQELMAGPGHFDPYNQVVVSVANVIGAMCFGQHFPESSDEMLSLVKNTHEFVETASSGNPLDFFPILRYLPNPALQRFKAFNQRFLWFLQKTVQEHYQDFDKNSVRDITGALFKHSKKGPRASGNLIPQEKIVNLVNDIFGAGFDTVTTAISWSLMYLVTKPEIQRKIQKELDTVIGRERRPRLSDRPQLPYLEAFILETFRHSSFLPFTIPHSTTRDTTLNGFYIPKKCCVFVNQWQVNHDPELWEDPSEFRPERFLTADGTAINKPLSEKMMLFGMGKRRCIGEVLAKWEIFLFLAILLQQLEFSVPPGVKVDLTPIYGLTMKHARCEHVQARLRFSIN
In short: (§3)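 Human liver microsomes (0.25 mg/mL) in 0.1 M phosphate buffer with test article at 0 or 10 μM and substrate cocktail, preincubated 5 min at 37 °C. Cocktail A: phenacetin 50 μM, coumarin 2.5 μM, S-mephenytoin 100 μM, dextromethorphan 5 μM, midazolam 2.5 μM. Cocktail B: bupropion 50 μM, amodiaquine 2.5 μM, tolbutamide 100 μM, chlorzoxazone 50 μM. NADPH system added, then 15 min at 37 °C; acetonitrile quench, LC-MS/MS.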

[10] = molecular target: T2, CYP2A6 (Homo sapiens, UniProt P11509); experiment: Inhibition of CYP2A6 in human liver microsomes assessed as remaining activity at 10 uM using coumarin as substrate preincubated for 5 mins followed by addition of NADPH regenerating system and measured after 15 mins by LC-MS/MS analysis relative to control; format: ADME; conditions: probe coumarin, read-out: Activity; in short: as §3
T2 sequence (P11509 whole entry): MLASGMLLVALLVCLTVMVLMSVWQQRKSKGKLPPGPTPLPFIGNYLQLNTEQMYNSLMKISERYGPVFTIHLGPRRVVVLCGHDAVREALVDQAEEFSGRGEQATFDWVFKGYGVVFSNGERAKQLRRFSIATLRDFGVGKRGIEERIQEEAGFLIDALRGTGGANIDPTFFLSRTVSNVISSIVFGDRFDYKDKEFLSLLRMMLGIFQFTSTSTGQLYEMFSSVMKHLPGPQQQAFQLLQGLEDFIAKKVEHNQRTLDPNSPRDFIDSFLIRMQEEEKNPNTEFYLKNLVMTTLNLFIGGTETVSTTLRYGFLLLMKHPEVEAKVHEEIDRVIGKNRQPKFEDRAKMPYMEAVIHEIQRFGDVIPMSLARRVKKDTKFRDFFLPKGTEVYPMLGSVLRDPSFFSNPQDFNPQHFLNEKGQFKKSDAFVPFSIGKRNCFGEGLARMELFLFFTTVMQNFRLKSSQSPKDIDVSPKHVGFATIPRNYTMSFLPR

[11] = molecular target: CYP2D6 (Homo sapiens, UniProt P10635); experiment: Inhibition of CYP2D6 in human liver microsomes assessed as remaining activity at 10 uM using dextromethorphan as substrate preincubated for 5 mins followed by addition of NADPH regenerating system and measured after 15 mins by LC-MS/MS analysis relative to control; format: ADME; conditions: probe dextromethorphan, read-out: Activity; in short: as §3
[12] = Tmax in Sprague-Dawley rat at 10 mg/kg, po after 0.25 to 24 hrs by LC-MS/MS method; format: ADME, organism-based; conditions: in vivo
In short: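 Male Sprague Dawley rats, 7–8 weeks old, n=4, fasted 16 h. Free base given at 10 mg/kg po as a corn oil suspension (5 mL/kg); a 5 mg/kg iv arm used 10% ethanol/90% PEG400. Plasma sampled 0.25–24 h, acetonitrile-precipitated with internal standard, and measured by LC-MS/MS. Parameters derived by non-compartmental analysis.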

[13] = species: Homo sapiens; experiment: Selectivity index, ratio of IC50 for human JAK2 to IC50 for human JAK1
In short: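 Kinase activity assays run as a commercial service at Km ATP; IC50 values fitted from concentration-response data; ratio of JAK2 to JAK1 IC50.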

Sequence of CYP2D6 (P10635 whole entry): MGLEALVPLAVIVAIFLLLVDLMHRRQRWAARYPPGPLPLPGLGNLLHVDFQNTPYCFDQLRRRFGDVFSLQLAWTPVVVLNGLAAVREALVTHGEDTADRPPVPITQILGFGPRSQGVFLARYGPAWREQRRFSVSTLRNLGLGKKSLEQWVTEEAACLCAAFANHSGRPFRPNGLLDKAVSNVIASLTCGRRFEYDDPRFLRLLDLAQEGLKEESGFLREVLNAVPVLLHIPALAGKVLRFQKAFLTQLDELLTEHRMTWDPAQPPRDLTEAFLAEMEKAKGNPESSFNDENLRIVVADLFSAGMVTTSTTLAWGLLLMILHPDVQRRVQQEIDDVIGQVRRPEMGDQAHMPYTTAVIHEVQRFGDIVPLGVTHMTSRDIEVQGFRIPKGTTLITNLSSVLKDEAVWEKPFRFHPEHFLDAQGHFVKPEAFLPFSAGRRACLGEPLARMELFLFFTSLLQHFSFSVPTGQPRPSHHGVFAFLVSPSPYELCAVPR

CN(c1ncnc2[nH]ccc12)[C@H]1CN(C(=O)CC#N)CC12CC2
remaining at 2 h, 10 µM [1]: 98.5% | remaining at 2 h, 10 µM [2]: 89.6% | fraction unbound at 4 h, 10 µM [3]: 0.702 | logP [4]: 1.69 | remaining at 0.5 h, 1 µM [5]: 94.6% | remaining at 0.5 h, 1 µM [6]: 99.9% | Papp A→B at 1 h, 25 µM [7]: 6.6 ×10⁻⁶ cm/s | Papp B→A at 1 h, 25 µM [8]: 18.5 ×10⁻⁶ cm/s | activity at 0.25 h, 10 µM [9]: 92.5% | activity at 0.25 h, 10 µM [10]: 92% | activity at 0.25 h, 10 µM [11]: 91.6% | Tmax [12]: 18 min

CN(c1ncnc2[nH]ccc12)[C@H]1CN(S(=O)(=O)c2cccc(C#N)c2)CC12CC2
Ratio IC50 [13]: 10 | remaining at 2 h, 10 µM [1]: 98.6% | remaining at 2 h, 10 µM [2]: > 100% | fraction unbound at 4 h, 10 µM [3]: 0.126 | logP [4]: 3.69 | remaining at 0.5 h, 1 µM [5]: 6% | remaining at 0.5 h, 1 µM [6]: 5.5% | Papp A→B at 1 h, 25 µM [7]: 13.4 ×10⁻⁶ cm/s | Papp B→A at 1 h, 25 µM [8]: 15.7 ×10⁻⁶ cm/s | activity at 0.25 h, 10 µM [9]: 65.7% | activity at 0.25 h, 10 µM [10]: 87.2% | activity at 0.25 h, 10 µM [11]: 90.3%

CCS(=O)(=O)N1C[C@H](N(C)c2ncnc3[nH]ccc23)C2(CC2)C1
Ratio IC50 [13]: 25 | remaining at 2 h, 10 µM [1]: > 100% | remaining at 2 h, 10 µM [2]: > 100% | fraction unbound at 4 h, 10 µM [3]: 0.556 | logP [4]: 2.07 | remaining at 0.5 h, 1 µM [5]: 79.7% | remaining at 0.5 h, 1 µM [6]: 56.1% | Papp A→B at 1 h, 25 µM [7]: 25.4 ×10⁻⁶ cm/s | Papp B→A at 1 h, 25 µM [8]: 25.6 ×10⁻⁶ cm/s | activity at 0.25 h, 10 µM [9]: 99.9% | activity at 0.25 h, 10 µM [10]: 96.7% | activity at 0.25 h, 10 µM [11]: > 100%
